Laboratory results reported in ChEMBL document CHEMBL1139439, “Folate-synthesizing enzyme system as target for development of inhibitors and inhibitor combinations against Candida albicans-synthesis and biological activity of new 2,4-diaminopyrimidines and 4'-substituted 4-aminodiphenyl sulfones” (J Med Chem, 2004).
Values after ≈ are worked out from the molar mass of the structure shown.

Assays:
Dihydrofolate reductase [1] = biological target: T1, Dihydrofolate reductase (Candida albicans, UniProt P22906); assay: Inhibitory activity against cell free dihydrofolate reductase (DHFR) from Candida albicans; details: for IC50: read-out: I50
T1 sequence (P22906 whole entry): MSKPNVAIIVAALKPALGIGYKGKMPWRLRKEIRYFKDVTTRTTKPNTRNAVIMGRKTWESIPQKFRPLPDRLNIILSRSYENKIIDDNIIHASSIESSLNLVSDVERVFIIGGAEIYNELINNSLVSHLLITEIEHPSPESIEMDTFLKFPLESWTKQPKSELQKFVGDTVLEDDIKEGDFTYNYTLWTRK

Dihydrofolate reductase [2] = biological target: T2, Dihydrofolate reductase (Rattus norvegicus, UniProt Q920D2); assay: Inhibitory activity against cell free dihydrofolate reductase (DHFR) from rat; details: for IC50: read-out: I50
T2 sequence (Q920D2 whole entry): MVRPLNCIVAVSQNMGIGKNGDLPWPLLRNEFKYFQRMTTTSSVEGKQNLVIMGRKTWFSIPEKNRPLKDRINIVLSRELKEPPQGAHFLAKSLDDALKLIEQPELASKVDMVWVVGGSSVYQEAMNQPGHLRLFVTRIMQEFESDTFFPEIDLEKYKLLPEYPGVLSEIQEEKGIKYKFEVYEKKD

[3] = biological target: Dihydrofolate reductase (Mycobacterium lufu); assay: Inhibitory activity against cell free dihydrofolate reductase (DHFR) from Mycobacterium lufu
Candida albicans [4] = assay: Inhibitory effect on Candida albicans YEM15 CDR1CDR2up Strain; format: functional
Procedure, shortened: (§1)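 MICs were determined by serial dilution in RPMI medium. MIC is the lowest concentration giving culture turbidity ≤20% of the control culture.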

Candida albicans [5] = assay: Inhibitory effect on Candida albicans YEM27 quad deletion Strain; format: functional; procedure, shortened: as §1
Candida albicans [6] = assay: Inhibitory effect on Candida albicans YEM12 Strain; format: functional; procedure, shortened: as §1
Candida albicans [7] = assay: Inhibitory effect on Candida albicans YEM13 BENup Strain; format: functional; procedure, shortened: as §1
Candida albicans [8] = assay: Inhibitory effect on Candida albicans wild type YEM30 Strain; format: functional; procedure, shortened: as §1
Candida albicans [9] = assay: Inhibitory effect on Candida albicans wild type YEM14 Strain; format: functional; procedure, shortened: as §1
[10] = Inhibitory activity against dihydropteroic acid synthase (SYN) from candida albicans; details: read-out: I50
Procedure, shortened: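 Partially purified SYN extract was prepared from C. albicans ATCC 11651 and incubated with sulfones at pH 8.4. Periodic samples were quenched with trichloroacetic acid, and folate formed was quantified by bioassay with folate-requiring Streptococcus faecium. I50 is the concentration giving a 50% decrease in dihydropteroic acid production versus the uninhibited control.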

[11] = Inhibitory activity against dihydropteroic acid synthase (SYN) from Mycobacterium lufu (DDS resistant); details: read-out: I50
[12] = Inhibitory activity against dihydropteroic acid synthase (SYN) from Mycobacterium lufu (DDS sensitive); details: read-out: I50
[13] = biological target: T3, Dihydropteroate synthetase, putative (Plasmodium berghei str. ANKA, UniProt A0A113T0T6); assay: (§2) Inhibitory activity against dihydropteroic acid synthase (SYN) from Plasmodium berghei; details: read-out: I50
T3 sequence (A0A113T0T6 whole entry): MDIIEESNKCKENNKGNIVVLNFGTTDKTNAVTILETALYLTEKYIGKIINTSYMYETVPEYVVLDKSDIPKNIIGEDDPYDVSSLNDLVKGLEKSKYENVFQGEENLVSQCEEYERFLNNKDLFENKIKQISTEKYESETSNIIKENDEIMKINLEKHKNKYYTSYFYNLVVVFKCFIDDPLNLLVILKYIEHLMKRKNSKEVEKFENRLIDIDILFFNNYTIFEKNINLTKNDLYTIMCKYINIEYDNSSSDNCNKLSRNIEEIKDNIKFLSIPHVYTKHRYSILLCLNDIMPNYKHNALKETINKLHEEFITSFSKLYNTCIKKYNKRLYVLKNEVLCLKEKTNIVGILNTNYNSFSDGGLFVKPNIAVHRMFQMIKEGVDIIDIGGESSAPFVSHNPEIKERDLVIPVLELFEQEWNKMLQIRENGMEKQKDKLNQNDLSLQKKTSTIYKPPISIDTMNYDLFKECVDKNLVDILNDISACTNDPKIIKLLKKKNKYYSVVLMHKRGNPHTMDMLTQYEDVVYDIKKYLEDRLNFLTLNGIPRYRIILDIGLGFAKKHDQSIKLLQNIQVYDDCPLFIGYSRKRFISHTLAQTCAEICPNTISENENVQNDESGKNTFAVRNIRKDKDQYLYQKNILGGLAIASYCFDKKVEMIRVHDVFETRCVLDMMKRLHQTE

Nakaseomyces glabratus [14] = assay: Inhibitory effect on Candida glabrata YEM88 CgCDR1 CgCDR2up Strain; format: functional
Procedure, shortened: (§3)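 For C. glabrata strains, MICs were determined by serial dilution in RPMI medium and read after 48 h. MIC is the lowest concentration giving turbidity ≤20% of the control culture.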

Nakaseomyces glabratus [15] = assay: Inhibitory effect on Candida glabrata YEM75 WT Strain; format: functional; procedure, shortened: as §3
Nakaseomyces glabratus [16] = assay: Inhibitory effect on Candida glabrata YEM216 pCDR1pCDR2pBEN YEM75 WT Strain; format: functional; procedure, shortened: as §3
[17] = Inhibitory activity against dihydropteroic acid synthase (SYN) from Escherichia coli; details: read-out: I50
[18] = biological target: T4, Dihydropteroate synthetase, putative (Plasmodium berghei str. ANKA) (UniProt A0A113T0T6); assay: as §2
T4 sequence (whole entry): T3 sequence (A0A113T0T6 whole entry)

Nc1ncc(NCc2ccccc2)c(N)n1
IC50 (Dihydrofolate reductase [1]): 7.94 µM | IC50 (Dihydrofolate reductase [2]): 58.2 µM | I50 [3]: 105 uM l-1

Nc1ncc(OCc2c(Cl)cccc2Cl)c(N)n1
IC50 (Dihydrofolate reductase [1]): 3.1 µM | IC50 (Dihydrofolate reductase [2]): 2.57 µM

OC(Cn1cncn1)(Cn1cncn1)c1ccc(F)cc1F [FLUCONAZOLE]
MIC (Candida albicans [4]): 64 µg/mL (≈ 209 µM) | MIC (Candida albicans [5]): ≤ 0.25 µg/mL | MIC (Candida albicans [6]): 1 µg/mL (≈ 3.27 µM) | MIC (Candida albicans [7]): 64 µg/mL (≈ 209 µM) | MIC (Candida albicans [8]): 2 µg/mL (≈ 6.53 µM) | MIC (Candida albicans [9]): 64 µg/mL (≈ 209 µM)

CN(C)c1ccc(S(=O)(=O)c2ccc(N)cc2)cc1
IC50 [10]: 3.83 µM | IC50 [11]: 2.04 µM | IC50 [12]: 1.76 µM | IC50 [13]: 21.5 µM

Nc1ncc(OCc2cccc3ccccc23)c(N)n1
IC50 (Dihydrofolate reductase [1]): 0.43 µM | MIC (Candida albicans [4]): > 64 µg/mL | MIC (Candida albicans [5]): 32 µg/mL (≈ 120 µM) | MIC (Nakaseomyces glabratus [14]): 64 µg/mL (≈ 240 µM) | MIC (Candida albicans [6]): 32 µg/mL (≈ 120 µM) | MIC (Nakaseomyces glabratus [15]): 16 µg/mL (≈ 60.1 µM) | IC50 (Dihydrofolate reductase [2]): 2.63 µM | MIC (Candida albicans [7]): > 64 µg/mL | MIC (Nakaseomyces glabratus [16]): 16 µg/mL (≈ 60.1 µM) | MIC (Candida albicans [8]): > 64 µg/mL | MIC (Candida albicans [9]): > 64 µg/mL

Nc1ncc(Cc2ccc3ccccc3c2)c(N)n1
IC50 (Dihydrofolate reductase [1]): 4.77 µM | IC50 (Dihydrofolate reductase [2]): 61.2 µM

COc1cc(Cc2cnc(N)nc2N)ccc1OCCCCN1C(=O)c2ccccc2C1=O
IC50 (Dihydrofolate reductase [1]): 0.031 µM | MIC (Candida albicans [4]): > 64 µg/mL | MIC (Candida albicans [5]): > 64 µg/mL | MIC (Nakaseomyces glabratus [14]): > 64 µg/mL | MIC (Candida albicans [6]): > 64 µg/mL | MIC (Nakaseomyces glabratus [15]): > 64 µg/mL | IC50 (Dihydrofolate reductase [2]): 1.81 µM | MIC (Candida albicans [7]): > 64 µg/mL | MIC (Nakaseomyces glabratus [16]): > 64 µg/mL | MIC (Candida albicans [8]): > 64 µg/mL | MIC (Candida albicans [9]): > 64 µg/mL

Nc1ncc(/C=C/c2ccccc2)c(N)n1
IC50 (Dihydrofolate reductase [1]): 5.72 µM | I50 (Dihydrofolate reductase [2]): 130.6 uM l-1

Nc1ncc(OCc2ccc(Cl)c(Cl)c2)c(N)n1
IC50 (Dihydrofolate reductase [1]): 3.72 µM | IC50 (Dihydrofolate reductase [2]): 56.7 µM

Nc1ccc(S(=O)(=O)c2ccccc2)cc1
IC50 [10]: 13.3 µM | IC50 [11]: 12 µM | IC50 [17]: 116 µM | IC50 [12]: 12.1 µM | IC50 [13]: 104 µM

Nc1ncc(CCc2ccccc2)c(N)n1
IC50 (Dihydrofolate reductase [1]): 3.37 µM | IC50 (Dihydrofolate reductase [2]): 39.9 µM

Nc1ncc(OCc2ccccc2Cl)c(N)n1
IC50 (Dihydrofolate reductase [1]): 0.73 µM | IC50 (Dihydrofolate reductase [2]): 3.53 µM

Nc1ncc(OCc2ccc(Br)c3ccccc23)c(N)n1
IC50 (Dihydrofolate reductase [1]): 0.49 µM | IC50 (Dihydrofolate reductase [2]): 2.82 µM

COc1ccc(CNc2cnc(N)nc2N)cc1OC
I50 (Dihydrofolate reductase [1]): 125.8 uM l-1 | I50 (Dihydrofolate reductase [2]): 197.3 uM l-1

Cc1ccc(S(=O)(=O)c2ccc(N)cc2)cc1
IC50 [10]: 10.1 µM | IC50 [11]: 5.92 µM | IC50 [17]: 89.9 µM | IC50 [12]: 8.08 µM | IC50 [13]: 48 µM

COC(=O)CNc1ccc(S(=O)(=O)c2ccc(N)cc2)cc1
IC50 [10]: 1.33 µM | IC50 [11]: 2.63 µM | IC50 [17]: 101 µM | IC50 [12]: 2.24 µM

Nc1ccc(S(=O)(=O)c2ccc(NCC(=O)O)cc2)cc1 [ACEDIASULFONE]
IC50 [10]: 1.22 µM | IC50 [11]: 0.82 µM | IC50 [17]: 37.1 µM | IC50 [12]: 0.87 µM | IC50 [13]: 17.8 µM

Cc1ccc(S(=O)(=O)NCCCCOc2ccc(Cc3cnc(N)nc3N)cc2)cc1
IC50 (Dihydrofolate reductase [1]): 0.581 µM | IC50 (Dihydrofolate reductase [2]): 1.72 µM

Nc1ncc(NCc2ccc(Cl)c(Cl)c2)c(N)n1
IC50 (Dihydrofolate reductase [1]): 84.8 µM | I50 (Dihydrofolate reductase [2]): > 350 uM l-1

Nc1ncc(OCc2ccc(OCCCN3C(=O)c4ccccc4C3=O)cc2)c(N)n1
IC50 (Dihydrofolate reductase [1]): 0.619 µM | IC50 (Dihydrofolate reductase [2]): 15.7 µM

Nc1ccc(S(=O)(=O)c2ccc(O)cc2)cc1
IC50 [10]: 2.4 µM | IC50 [11]: 1.61 µM | IC50 [17]: 34.9 µM | IC50 [12]: 1.5 µM | I50 [18]: 32.2 µM

CCNc1ccc(S(=O)(=O)c2ccc(N)cc2)cc1
IC50 [10]: 3.16 µM | IC50 [11]: 1.48 µM | IC50 [17]: 41.7 µM | IC50 [12]: 2.75 µM

Cc1ccc(S(=O)(=O)NCCCOc2ccc(COc3cnc(N)nc3N)cc2)cc1
IC50 (Dihydrofolate reductase [1]): 0.435 µM | IC50 (Dihydrofolate reductase [2]): 4.43 µM

Nc1ncc(Cc2ccccc2)c(N)n1
IC50 (Dihydrofolate reductase [1]): 90.5 µM | I50 (Dihydrofolate reductase [2]): 115.3 uM l-1

Nc1ncc(OCc2ccc(OCCCCN3C(=O)c4ccccc4C3=O)cc2)c(N)n1
IC50 (Dihydrofolate reductase [1]): 0.078 µM | IC50 (Dihydrofolate reductase [2]): 6.07 µM

Nc1ncc(Cc2ccc(OCCCCN3C(=O)c4ccccc4C3=O)cc2)c(N)n1
IC50 (Dihydrofolate reductase [1]): 0.047 µM | IC50 (Dihydrofolate reductase [2]): 3.64 µM

COc1ccc(CCc2cnc(N)nc2N)cc1OC
IC50 (Dihydrofolate reductase [1]): 35.4 µM | I50 (Dihydrofolate reductase [2]): 315.3 uM l-1
